Test results reported in ChEMBL document CHEMBL5715950, “Characterization of molecular and cellular functions of the cyclin-dependent kinase CDK9 using a novel specific inhibitor” (Br J Pharmacol, 2014).
Activity calls are given as the source filed them. No cut-off for these calls is given here.

Key:
THP-1 = experiment: Induction of apoptosis in human THP-1 cells at 10 uM incubated for 24 hrs by Annexin V-FITC/PI staining based flow cytometric analysis relative to control; type: functional
Summary of the method: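 Cells grown at 37°C, 5% CO2 (A549, HeLa, MCF7 in DMEM high glucose; HCT116 in McCoy's 5A; THP1 and primary AML M4 apheresis blasts in RPMI1640), exposed to inhibitor or DMSO for 24 h. Apoptotic fraction by flow cytometry after annexin V-fluorescein/propidium iodide double staining. Means ± SD of three biological replicates; AML blasts from one patient, three technical replicates. Student's t-test versus DMSO/untreated.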

HEK-293T = experiment: Inhibition of transcription in human HEK293T cells nuclear extract fused with Gal4-VP16 at 10 uM in presence of ATP and MgCl2 by phosphorimaging analysis; type: functional, subcellular; conditions: Nucleus
Summary of the method: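 In vitro transcription from the adenovirus core promoter (Gal-ML, 380 bp G-free cassette), soluble or bead-immobilised template, using HEK293T nuclear extract supplemented with recombinant Gal4-VP16. ATP 60 μM (low), 100 μM, or 500 μM (high); magnesium varied in one series. Transcripts quantified by phosphorimaging.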

[1] = Selectivity ratio of IC50 for inhibition of CDK9/Cyclin T1 (unknown origin) to IC50 for inhibition of CDK4/Cyclin D1 (unknown origin)
[2] = biological target: Tyrosine-protein kinase ABL2 (Homo sapiens, UniProt P42684); experiment: Inhibition of ABL2 (unknown origin) incubated for 120 mins in presence of 33P-ATP by radiometric kinase assay
Sequence of Tyrosine-protein kinase ABL2 (P42684 whole entry): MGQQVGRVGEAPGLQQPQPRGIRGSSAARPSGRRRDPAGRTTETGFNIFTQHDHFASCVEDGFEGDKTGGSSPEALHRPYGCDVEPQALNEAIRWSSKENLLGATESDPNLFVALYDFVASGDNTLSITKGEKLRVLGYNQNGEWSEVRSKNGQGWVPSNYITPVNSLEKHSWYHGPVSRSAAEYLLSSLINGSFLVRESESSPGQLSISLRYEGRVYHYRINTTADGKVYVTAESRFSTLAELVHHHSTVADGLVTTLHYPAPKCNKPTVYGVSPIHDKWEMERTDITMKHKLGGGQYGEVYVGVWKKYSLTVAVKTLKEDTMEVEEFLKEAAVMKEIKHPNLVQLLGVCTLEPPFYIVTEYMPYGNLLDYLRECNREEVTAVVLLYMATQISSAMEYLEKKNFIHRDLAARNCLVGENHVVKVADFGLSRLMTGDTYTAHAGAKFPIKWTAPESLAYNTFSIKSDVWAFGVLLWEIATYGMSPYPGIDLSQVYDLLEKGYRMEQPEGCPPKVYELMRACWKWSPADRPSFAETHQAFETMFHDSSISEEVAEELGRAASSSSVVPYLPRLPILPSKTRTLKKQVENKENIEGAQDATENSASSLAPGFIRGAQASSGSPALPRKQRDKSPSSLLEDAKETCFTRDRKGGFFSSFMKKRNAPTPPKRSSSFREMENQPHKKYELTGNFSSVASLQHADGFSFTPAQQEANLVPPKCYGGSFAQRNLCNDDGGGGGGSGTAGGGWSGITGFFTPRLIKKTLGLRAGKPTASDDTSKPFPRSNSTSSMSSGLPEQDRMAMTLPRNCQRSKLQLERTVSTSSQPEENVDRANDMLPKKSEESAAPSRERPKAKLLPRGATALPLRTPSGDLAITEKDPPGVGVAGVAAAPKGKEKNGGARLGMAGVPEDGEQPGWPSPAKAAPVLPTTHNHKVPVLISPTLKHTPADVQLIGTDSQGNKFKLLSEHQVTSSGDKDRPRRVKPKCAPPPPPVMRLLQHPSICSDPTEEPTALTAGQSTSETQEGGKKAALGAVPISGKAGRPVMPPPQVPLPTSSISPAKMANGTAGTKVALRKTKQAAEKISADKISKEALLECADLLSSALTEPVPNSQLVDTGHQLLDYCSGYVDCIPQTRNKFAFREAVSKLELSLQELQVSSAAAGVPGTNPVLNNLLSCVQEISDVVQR
Summary of the method: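 Radiometric panel assay, 10-dose mode: serial dilutions from […], in duplicate, at 1 μM ATP. Incubated 120 min at room temperature, then spotted on P81 paper, acid-washed and counted. Values are means.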

[3] = biological target: CDK9/cyclin T1 (Homo sapiens) (UniProt O60563+P50750); experiment: Inhibition of CDK9/Cyclin T1 (unknown origin) assessed as residual activity at 10 uM incubated for 120 mins in presence of 33P-ATP by radiometric kinase assay relative to control; type: protein-complex assay
CDK7/Cyclin H/MNAT1 = CDK7/Cyclin H/MNAT1 (Homo sapiens, UniProt P50613); experiment: Displacement of kinase tracer 236 from CDK7/Cyclin H/MAT1 (unknown origin) assessed as dissociation constant incubated for 1 hr by LanthScreen Eu kinase binding assay; type: protein-complex assay
Sequence of CDK7/Cyclin H/MNAT1 (P51946 whole entry): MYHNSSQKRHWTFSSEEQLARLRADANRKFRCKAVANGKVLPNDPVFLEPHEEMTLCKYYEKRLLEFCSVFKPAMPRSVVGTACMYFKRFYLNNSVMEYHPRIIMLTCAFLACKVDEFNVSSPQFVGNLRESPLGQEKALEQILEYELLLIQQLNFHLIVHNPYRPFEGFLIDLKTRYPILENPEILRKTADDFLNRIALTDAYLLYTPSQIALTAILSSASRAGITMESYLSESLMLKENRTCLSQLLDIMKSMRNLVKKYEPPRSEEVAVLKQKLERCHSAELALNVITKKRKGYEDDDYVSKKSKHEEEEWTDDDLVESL
Sequence of CDK7/Cyclin H/MNAT1 (P50613 whole entry): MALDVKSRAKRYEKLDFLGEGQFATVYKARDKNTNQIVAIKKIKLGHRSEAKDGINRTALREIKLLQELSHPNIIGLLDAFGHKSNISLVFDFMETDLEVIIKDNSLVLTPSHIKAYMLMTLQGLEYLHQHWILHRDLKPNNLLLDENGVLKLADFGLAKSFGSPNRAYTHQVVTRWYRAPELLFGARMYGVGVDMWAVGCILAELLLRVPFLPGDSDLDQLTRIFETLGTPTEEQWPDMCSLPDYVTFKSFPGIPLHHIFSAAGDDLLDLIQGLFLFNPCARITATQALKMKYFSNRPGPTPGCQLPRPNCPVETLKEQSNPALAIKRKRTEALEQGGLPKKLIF
Sequence of CDK7/Cyclin H/MNAT1 (P51948 whole entry, further chain): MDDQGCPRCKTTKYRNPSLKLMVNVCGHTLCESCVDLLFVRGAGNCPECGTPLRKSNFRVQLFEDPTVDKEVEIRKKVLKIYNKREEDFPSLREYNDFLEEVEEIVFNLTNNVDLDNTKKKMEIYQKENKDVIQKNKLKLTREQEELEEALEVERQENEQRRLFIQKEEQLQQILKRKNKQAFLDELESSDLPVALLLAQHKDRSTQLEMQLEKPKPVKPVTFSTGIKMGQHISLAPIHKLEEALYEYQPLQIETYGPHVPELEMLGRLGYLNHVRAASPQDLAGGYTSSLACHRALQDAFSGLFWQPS

[4] = biological target: Cyclin-dependent kinase 9 (Homo sapiens) (UniProt P50750); experiment: Inhibition of CDK9 in human A549 cells assessed as downregulation of p21 mRNA expression at 2 to 6 uM incubated for 90 mins by RT-qPCR analysis relative to control; type: cell-based; conditions: dose 2-6 µM
Sequence of Cyclin-dependent kinase 9 (Homo sapiens) (P50750 whole entry, the tested form may be a part): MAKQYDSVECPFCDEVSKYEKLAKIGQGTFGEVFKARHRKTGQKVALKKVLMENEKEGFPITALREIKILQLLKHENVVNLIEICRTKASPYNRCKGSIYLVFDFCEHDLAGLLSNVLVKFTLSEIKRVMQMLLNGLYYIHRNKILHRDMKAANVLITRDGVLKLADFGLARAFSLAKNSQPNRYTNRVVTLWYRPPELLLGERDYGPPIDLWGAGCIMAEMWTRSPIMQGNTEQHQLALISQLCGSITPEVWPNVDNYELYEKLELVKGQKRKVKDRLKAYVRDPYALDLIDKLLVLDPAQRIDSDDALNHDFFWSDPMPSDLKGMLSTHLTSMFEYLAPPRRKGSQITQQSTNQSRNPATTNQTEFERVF

HeLa [5] = experiment: Inhibition of RNA synthesis in human HeLa cells stably transfected with luciferase reporter gene at 2 uM incubated for 30 mins followed by doxycycline addition and measured after 60 mins by RT-qPCR analysis relative to control; type: functional; conditions: 1.5 h, time 90 min
Summary of the method: (§1)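 Stably transfected HeLa cells carrying a tetracycline-inducible luciferase reporter: inhibitor or DMSO for 30 min, then 1 μg/mL doxycycline for 60 min. De novo reporter transcripts measured by RT-qPCR.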

[6] = biological target: Calcium/calmodulin-dependent protein kinase type IV (Homo sapiens, UniProt Q16566); experiment: Inhibition of CAMK4 (unknown origin) incubated for 120 mins in presence of 33P-ATP by radiometric kinase assay
Sequence of Calcium/calmodulin-dependent protein kinase type IV (Q16566 whole entry): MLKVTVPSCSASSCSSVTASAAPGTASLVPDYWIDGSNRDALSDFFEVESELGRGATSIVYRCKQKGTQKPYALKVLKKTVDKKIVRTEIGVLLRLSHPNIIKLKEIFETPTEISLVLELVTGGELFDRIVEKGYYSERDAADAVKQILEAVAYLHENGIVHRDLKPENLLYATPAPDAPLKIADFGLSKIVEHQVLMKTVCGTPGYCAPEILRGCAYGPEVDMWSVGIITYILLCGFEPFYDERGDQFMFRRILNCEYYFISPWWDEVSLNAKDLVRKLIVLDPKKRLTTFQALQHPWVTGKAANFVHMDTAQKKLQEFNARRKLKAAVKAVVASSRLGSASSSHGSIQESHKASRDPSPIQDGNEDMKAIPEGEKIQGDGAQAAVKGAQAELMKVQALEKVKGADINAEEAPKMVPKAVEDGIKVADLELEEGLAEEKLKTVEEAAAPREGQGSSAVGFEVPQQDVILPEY

HeLa [7] = experiment: Inhibition of RNA synthesis in human HeLa cells stably transfected with luciferase reporter gene at 0.04 to 2 uM incubated for 30 mins followed by doxycycline addition and measured after 60 mins by RT-qPCR analysis; type: functional, cell-based; conditions: dose 0.04-2 µM, time 90.0 min; summary of the method: as §1
[8] = biological target: Cyclin-dependent kinase 9 (Homo sapiens) (UniProt P50750); experiment: Inhibition of CDK9 in human HeLa cells assessed as downregulation of Serine 7 phosphorylation at 10 uM incubated for 60 mins by Western blotting analysis; type: cell-based
A549 = experiment: Transcription level in human A549 cells nuclear extract fused with Gal4-VP16 at 10 uM in presence of ATP by phosphorimaging analysis relative to control
[9] = biological target: Cyclin-dependent kinase 9 (Homo sapiens) (UniProt P50750); experiment: Inhibition of CDK9 in human A549 cells assessed as downregulation of RPL3 mRNA expression at 2 to 6 uM incubated for 90 mins by RT-qPCR analysis relative to control; type: cell-based; conditions: dose 2-6 µM
[10] = biological target: Cyclin-dependent kinase 9 (Homo sapiens) (UniProt P50750); experiment: Inhibition of CDK9 in human HeLa cells assessed as upregulation of RNAPII expression at 10 uM incubated for 1 hr by chromatin immunoprecipitation assay; type: cell-based

COc1ccccc1-c1cc(Nc2cccc(NS(C)(=O)=O)c2)ncn1
Activity (THP-1): 45% | inhibition (HEK-293T): inactive | Ratio IC50 [1]: 210 | IC50 [2]: 3.64 µM | Activity [3]: 6% | Kd (CDK7/Cyclin H/MNAT1): 16 µM | inhibition [4]: 50% | inhibition at 2 µM (HeLa [5]): 50% | IC50 [6]: > 20 µM | inhibition (HeLa [7]): Active | inhibition [8]: inactive | level, % of control at 10 µM (A549): 20% | inhibition [9]: 50% | inhibition [10]: Active
